The values that follow come from ChEMBL document CHEMBL4513216, “Probing the Open Global Health Chemical Diversity Library for Multistage-Active Starting Points for Next-Generation Antimalarials” (ACS Infect Dis, 2020).

Structures are written as SMILES.

The data set in a line: Toxicity liver stage against HepG2, at 10uM. The class given is cell-based. On the set-up: test concentration 10 uM, cell line HepG2-A16-CD81EGFP. The conditions noted are these: human, HepG2-A16-CD81EGFP cells; read-out: INHIBITION
An outline of the steps:
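Uninfected HepG2-A16-CD81EGFP cells, 3 × 10^3 per well, 1536-well, plated on prespotted compound at 10 μM final, parasite-free screening media added to match infected plates; puromycin 10 μM positive, DMSO 0.5% negative; run in parallel with 48 h PbLuc assay at 37 °C, 5% CO2; viability by CellTiter-Glo luminescence, normalized to controls.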
As to `CN(C)[C@@H]1CCN(C(=O)Cc2cccs2)[C@H]1Cc1ccncc1`, the cytotoxicity at 10 µM was -70.1%. `Cc1cc(C(=O)N2CCc3ncnc(N4CCSCC4)c3CC2)[nH]n1`: the cytotoxicity at 10 µM is -6.98%. In the case of `Cc1nccc(-c2cccc(NCC(=O)N3CCCC(C)C3)c2)n1` (stereo unspecified) it was -6.27%; in that of `COc1nn(C)cc1C(=O)N1CCC(C)CC1`, 5.97%; in that of `COc1ccc2c(OCC(=O)NC(C)(C)C)ccnc2c1`, -2.04%. With `CS(=O)(=O)NC[C@]12COC[C@H]1CN(C(=O)C1CC=CC1)C2`, the cytotoxicity at 10 µM is -105%. In the case of `O=C(NCC1CC1)C1CN(C(=O)Nc2ccccc2)CC12CCOCC2` (stereo unspecified) it was -82.6%; in that of `COc1ccc(C(=O)NC2CC2)c(OC2CCN(CCCSC)CC2)c1`, -1.76%.

With `Cc1ccc(CN(C)C(=O)CN2CCCCC2Cn2cncn2)o1` (stereo unspecified), the cytotoxicity at 10 µM was found to be 0.508%. For the molecule `COc1cc(N2CCN(Cc3ccsc3)C(CCO)C2)nc(N)n1` (stereo unspecified), the cytotoxicity at 10 µM was determined as 2.45%.

Take `O=c1c2cccnc2cnn1CC(O)c1cccc(Cl)c1` (stereo unspecified): the cytotoxicity at 10 µM is -10.2%. In the case of `CN(C)c1ccc(CCCNC(=O)NCC(O)c2ccsc2)cc1` (stereo unspecified) it was -6.88%.

`COc1ccccc1CCNS(=O)(=O)N1CCOCC1`: the cytotoxicity at 10 µM worked out at 2.52%.

`CS(=O)(=O)NC[C@]12COC[C@H]1CN(Cc1ccc3c(c1)OCO3)C2`: the cytotoxicity at 10 µM was -106%. For the molecule `COCCN1C(=O)C2(CCC(C(=O)Nc3cccc(C)c3)CC2)N=C1C` (stereo unspecified), the cytotoxicity at 10 µM was found to be 9.76%. As to `CCOCc1nnc(NCc2cccnc2)o1`, the cytotoxicity at 10 µM came out at 10.9%. As to `COCc1ncc(CN2CCC(Oc3ccccc3C)CC2)cn1`, the cytotoxicity at 10 µM turned out to be 1.09%. For the molecule `O=C(Nc1cccc(CN2CCC(CO)CC2)c1)c1cc(Cl)c[nH]1`, the cytotoxicity at 10 µM was -150%. For `Cn1cc(-c2cnc(-c3ccnn3C)nc2)cc1C(=O)NC1CC1`, the cytotoxicity at 10 µM was 3.77%. The result for `Cc1cccc(I)c1C(=O)NCc1ncc[nH]1` reads 0.392%. In the case of `Cn1c(=O)n(C)c2cc(NS(=O)(=O)Cc3cccc(F)c3)ccc21` it was 6.37%. In the case of `COCCN1CCN(Cc2ccc(F)c(C)c2)[C@H]2CS(=O)(=O)C[C@H]21` it was -25.5%; in that of `CC(C)CC(=O)N1CCN(Cc2cc(-c3ccncc3)nn2C)CC1`, -23.2%; in that of `Cc1nc2c(c(N(C)Cc3ccccc3-n3cccn3)n1)CCNCC2`, -11.2%.

`Cc1nc2ccc(S(=O)(=O)Nc3c(C)nn(CC(=O)O)c3C)cc2s1`: the cytotoxicity at 10 µM was -2.83%. The result for `COCCN(Cc1ccc(F)cc1Cl)C(=O)c1c(C)noc1C` reads -1.82%; that for `CN1C[C@@H](n2cnc(-c3ccccc3)c2-c2c[nH]cn2)C[C@H]1C(=O)O`, 0.791%.

On to `CCN(C)c1ncnc2c1CCN(Cc1nccs1)CC2`, for which the cytotoxicity at 10 µM was -2.46%. Regarding `COC(=O)CNC(=O)CSCc1nc(O)c2c(C)c(C)sc2n1`, the cytotoxicity at 10 µM was found to be 0.562%.

For the molecule `CC1(C(=O)N2CCOCC2)CN(CC2CCOCC2)CCO1` (stereo unspecified), the cytotoxicity at 10 µM was 4.14%. `Cc1nn(C)c(C)c1CN(C)c1nc(C2CC2)nc2c(C)nn(C)c12`: the cytotoxicity at 10 µM came to 3.98%. Regarding `CCOc1ccnc(N2CCN(C(=O)c3c(CC)noc3C)CC2)n1`, the cytotoxicity at 10 µM is -5.43%.

Take `Fc1cccc(CN2CCC[C@@H](Cn3nnc(-c4ccccn4)n3)C2)c1`: the cytotoxicity at 10 µM is 3.33%. In the case of `Cc1nc(CC(=O)NCCN2CCC(c3ccccc3C)C2)cs1` (stereo unspecified) it was -40%; in that of `CN(C(=O)c1ncn2c1CN(C)S(=O)(=O)c1ccccc1-2)C1CC1`, -131%; in that of `COc1cccc(CN2CCN(CC(C)C)C(=O)C2C)c1O` (stereo unspecified), 2.02%. The result for `Cc1ccc(N2CCC3(CC2)CCN(C2CCOC2)CC3)nn1` (stereo unspecified) reads 7.67%. On to `CN(CCC(F)(F)F)C(=O)C1CSCN1C(=O)C(C)(C)C` (stereo unspecified), for which the cytotoxicity at 10 µM turned out to be 9.07%.

With `COc1cccc(C2CCCN2C(=O)NCCCn2cccn2)c1` (stereo unspecified), the cytotoxicity at 10 µM was 15.5%. The result for `N[C@@H]1c2ccccc2C2(CCN(c3cc(C(F)(F)F)ccn3)CC2)[C@H]1O` reads 0.106%.

Consider `CC(C(=O)NC(C)(C)C)S(=O)(=O)Cc1noc(C(C)(C)C)n1` (stereo unspecified), for which the cytotoxicity at 10 µM was -10.8%. In the case of `Cc1nnc(NCC2(c3ccccc3)CCOCC2)c(C#N)c1C` it was 7.35%; in that of `Cc1cnn(CC(C)NCc2ccc(-n3cccn3)cc2)c1` (stereo unspecified), 1.44%; in that of `CC(C)(C)c1ncc(C(=O)NCCNC(=O)c2ccco2)s1`, -1.98%. The result for `FC(F)(F)c1n[nH]c2c1CN(Cc1cn3ccccc3n1)CC2` reads 7.76%; that for `O=C(CNCCn1cccn1)NCC1(c2ccccc2)CC1`, 3.15%; that for `CN(C)C(=O)c1cc(-c2ccncc2)[nH]n1`, 0.676%.

`CCN(C)c1ncnc2c1CCN(C(=O)NCc1cccnc1)CC2`: the cytotoxicity at 10 µM was -126%.

Turning to `CCC(NCc1cccc(Cl)c1)c1ccccc1OCC(=O)NC` (stereo unspecified), the cytotoxicity at 10 µM is -2.65%. Regarding `O=C(CO)N1CCCC(N2CCN(c3ccccc3F)CC2)C1` (stereo unspecified), the cytotoxicity at 10 µM is -49.1%. In the case of `Cc1cc(NC(=O)c2nc(N3CCCC3)ncc2Cl)ccc1Br` it was -7.2%; in that of `Cc1cc(C2CCCN2CCCc2nc3ccccc3o2)on1` (stereo unspecified), -5.58%; in that of `COc1cccc(CN2CCC3(CC(Nc4ccncn4)C3)C2)c1F` (stereo unspecified), 1.69%. In the case of `Cc1c(C2CCCN(C(=O)OC(C)(C)C)C2)n2c(nc1=O)CCC2` (stereo unspecified) it was -16%; in that of `COc1cc(F)ccc1-c1cc(CO)ccn1`, 6.58%; in that of `CN1CCN(c2ccc(NCc3ccc(OC(F)(F)F)cc3)cn2)CC1`, 14.9%. With `Cc1oc(-c2nc(C#N)c(NC(C)C)o2)cc1S(=O)(=O)N1CCCCC1`, the cytotoxicity at 10 µM turned out to be 4.28%. On to `O=C(Cc1ccsc1)N1CCCC(c2cc(C(F)F)n3ncnc3n2)C1` (stereo unspecified), for which the cytotoxicity at 10 µM was -20.7%. In the case of `Cc1nn(C)c(C)c1CNC(=O)c1cc(NC(=O)C2CC2)n(C)n1` it was 5.31%; in that of `CCC(=O)NCC(=O)NCC1CCN(c2cc(Cl)ccc2C)C1` (stereo unspecified), -13.2%. With `Cc1cnc2n(c1=O)C(CC(=O)NCc1ccco1)CS2` (stereo unspecified), the cytotoxicity at 10 µM was -5.52%. In the case of `CC(C)CCN1C(=O)c2ccc(C(=O)NCCc3c[nH]cn3)cc2C1=O` it was -12.5%; in that of `CSC(C)CCN1CCCn2nc(CNC(=O)C3CCC3)cc2C1` (stereo unspecified), 0.812%.

With `O=C(c1cnc(COc2ccccc2)nc1O)N1CCOCC1`, the cytotoxicity at 10 µM was determined as 2.55%.

With `Cn1nccc1-c1ncc(-c2cc(C(=O)O)n(CC3CC3)c2)cn1`, the cytotoxicity at 10 µM turned out to be 1.55%. In the case of `CCN1CCC(NC(=O)Cn2cc(C)c3ccccc32)CC1` it was -1.74%. The result for `CNc1cc(-c2ccc(COCCN)cc2)c2cc[nH]c2n1` reads 5.89%; that for `Cc1cccc(NC(=O)c2sc(C)nc2C)n1`, 5.52%; that for `CN(Cc1cncnc1)[C@@H]1CN(C(=O)C2CC2)[C@@H]2CCCO[C@H]12`, -112%. The result for `O=C(CCN1CCCC1)Nc1c2c(cc3c1CCC3)CCC2` reads 6.3%; that for `CN(C(=O)CCC(F)(F)F)c1cccc2ncccc12`, 1.9%; that for `Cc1nc(C)n(C2CCCN(C(=O)c3ncoc3C(C)C)C2)n1` (stereo unspecified), -17%. With `CCn1c(SCC(=O)N2CCCC2)nc2cc(C)[nH]c2c1=O`, the cytotoxicity at 10 µM is 7.44%. As to `CC1(C)CN(C(=O)c2ccccc2-n2cncn2)CC1(C)O` (stereo unspecified), the cytotoxicity at 10 µM was -19.3%. The result for `Cc1ncsc1C(=O)NCCc1cccs1` reads -15.3%; that for `CCCC(NC(=O)c1cnccn1)c1nnc2ccccn12` (stereo unspecified), 11.1%; that for `COc1cc(C)nc(N2CCN(C(=O)CSC)CC2)n1`, -6.42%.

`COCc1noc(-c2ccc(N3CCCCC3COC)nc2)n1` (stereo unspecified): the cytotoxicity at 10 µM worked out at 1.69%. The result for `CC(C)c1cc(NC(=O)CN2CCc3nn(C)c(=O)cc3C2)on1` reads -4.44%. The result for `COCC(NC(=O)c1cccnc1)c1cccc(C(F)(F)F)c1` (stereo unspecified) reads -12.9%; that for `O=C(C1CCOCC1)N1C[C@@H]2C[C@@H](c3nc(C4CC4)cs3)O[C@@H]2C1`, -10.1%; that for `CC1COc2ccccc2N1C(=O)c1ccc(=O)n(C)c1` (stereo unspecified), -3.42%. The result for `CCN1C(=O)CCC12CCCN(CCc1ccccc1)C2` (stereo unspecified) reads -0.449%; that for `Cc1nnc(N2CCCC3(CN(Cc4cnn(C)c4)CCO3)C2)o1` (stereo unspecified), 4.12%; that for `Cc1nn(C)c(N2CCCN(C)CC2)c1CNC(=O)CC(C)(C)C`, 8%. In the case of `Cc1ccsc1CN1CCC(n2cc(C(O)c3ccccc3)nn2)CC1` (stereo unspecified), the cytotoxicity at 10 µM was 8.69%.

Turning to `CCc1nnsc1C(=O)N1CCCN(Cc2nccn2C)CC1`, the cytotoxicity at 10 µM was -4.26%. As for `CCc1cnc(N2C[C@@H]3C[C@H](C(=O)N4CCOCC4)[C@H](C2)O3)nc1`, the cytotoxicity at 10 µM is -104%. In the case of `CN1CCN(C(=O)[C@@H]2C[C@@H]3CCN(c4cccc(F)c4)C[C@H]3O2)CC1` it was -6.22%. As to `COc1ccc(-c2cc3nc(CCNC(=O)C4CC4)nn3cn2)cc1`, the cytotoxicity at 10 µM is 8.38%.

In the case of `CCn1cc(C(=O)n2nc(C)cc2C)c(S(=O)(=O)N2CCCCC2)n1`, the cytotoxicity at 10 µM was -3.81%.

For `Cc1n[nH]c(C)c1NC(=O)CN1CCCC1c1noc(C(C)C)n1` (stereo unspecified), the cytotoxicity at 10 µM came out at 6.45%. In the case of `CC(C)(NC(=O)NCc1cccc(Br)c1)C(=O)O` it was 9.13%. `Fc1cccc(-n2ccc(CN3CCCCC3Cn3cncn3)n2)c1` (stereo unspecified): the cytotoxicity at 10 µM was -3.81%. In the case of `CC(C)c1nnc2n1CCN(C(=O)c1ccc(OCC3CC3)nc1)C2` it was -0.556%; in that of `CC(=O)N1CCC(c2nn(C)c3nccnc23)C1` (stereo unspecified), -21.1%.
